Measured values as given in ChEMBL document CHEMBL4431370, “Novel tricyclic poly (ADP-ribose) polymerase-1/2 inhibitors with potent anticancer chemopotentiating activity: Design, synthesis and biological evaluation” (Bioorg Med Chem, 2016).

What was measured:
[1] = target: T1, Poly [ADP-ribose] polymerase 1 (Homo sapiens, UniProt P09874); assay: Inhibition of PARP-1 (unknown origin) at 100 nM after 1 hr in presence of NAD+/biotinylated NAD+/slDNA by ELISA
Procedure, shortened: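 Histone-coated wells (20 μg/mL in PBS pH 7.4, 4 °C overnight). Reaction buffer 50 mM Tris, 2 mM MgCl2, pH 8.0, with 100 μM NAD+, 25 μM biotinylated NAD+ and 200 nM slDNA. Started with PARP-1 (50 ng/well), 1 h at 30 °C. Detection by streptavidin-HRP for 30 min at 30 °C, then H2O2/luminol in citrate buffer pH 5.4, luminescence read. Inhibition % = (control−treated)/control ×100.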

MDA-MB-468 [2] = assay: Growth inhibition of human MDA-MB-468 cells at 100 uM after 72 hrs by SRB assay; type: functional; conditions: for inhibition of growth at 100 µM: Homo sapiens, MDA-MB-468, 72 h, read-out: GI
Procedure, shortened: (§1)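 SRB read-out on adherent cells seeded in 96-well plates. Single-agent exposure at 100 μM for 72 h. Cells fixed in trichloroacetic acid for 1 h at 4 °C, stained with 0.4% (w/v) SRB for 20 min at room temperature, washed with 1% acetic acid. Bound dye solubilized in 10 mM Tris, absorbance read at 540 nm. Percent proliferation inhibition reported; means of two independent experiments.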

[3] = target: T1, Poly [ADP-ribose] polymerase 1; assay: Inhibition of PARP-1 (unknown origin) after 1 hr in presence of NAD+/biotinylated NAD+/slDNA by ELISA
SW-620 [4] = assay: Growth inhibition of human SW620 cells at 100 uM after 72 hrs by SRB assay; type: functional; conditions: for inhibition of growth at 100 µM: Homo sapiens, SW-620, 72 h, read-out: GI; procedure, shortened: as §1
[5] = target: Poly [ADP-ribose] polymerase 2 (Homo sapiens, UniProt Q9UGN5); assay: Inhibition of PARP-2 (unknown origin) after 1 hr in presence of NAD+/biotinylated NAD+/slDNA by ELISA
SW-620 [6] = assay: Growth inhibition of human SW620 cells after 72 hrs by SRB assay; type: functional, cell-based
MDA-MB-468 [7] = assay: Growth inhibition of human MDA-MB-468 cells after 72 hrs by SRB assay; type: functional, cell-based
[8] = target: T1, Poly [ADP-ribose] polymerase 1; conditions: A549
[9] = target: T1, Poly [ADP-ribose] polymerase 1
[10] = target: T1, Poly [ADP-ribose] polymerase 1; conditions: MDA-MB-468

Sequence of Poly [ADP-ribose] polymerase 2 (Q9UGN5 whole entry): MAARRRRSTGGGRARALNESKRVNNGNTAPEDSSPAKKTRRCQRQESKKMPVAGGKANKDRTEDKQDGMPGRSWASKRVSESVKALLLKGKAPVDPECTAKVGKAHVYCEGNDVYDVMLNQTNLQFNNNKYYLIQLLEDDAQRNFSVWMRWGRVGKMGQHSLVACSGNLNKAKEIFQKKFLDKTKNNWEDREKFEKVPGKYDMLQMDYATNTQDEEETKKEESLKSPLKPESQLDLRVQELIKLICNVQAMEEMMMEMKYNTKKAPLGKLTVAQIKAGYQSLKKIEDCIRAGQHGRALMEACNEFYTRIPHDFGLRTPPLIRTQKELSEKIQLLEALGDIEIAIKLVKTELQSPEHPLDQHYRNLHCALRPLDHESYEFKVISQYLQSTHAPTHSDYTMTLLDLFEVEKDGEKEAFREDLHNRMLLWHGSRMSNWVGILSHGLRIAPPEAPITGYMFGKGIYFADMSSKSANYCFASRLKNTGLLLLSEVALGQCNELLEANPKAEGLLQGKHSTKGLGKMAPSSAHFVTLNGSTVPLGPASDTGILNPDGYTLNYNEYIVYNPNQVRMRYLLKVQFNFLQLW
T1 sequence (P09874 whole entry): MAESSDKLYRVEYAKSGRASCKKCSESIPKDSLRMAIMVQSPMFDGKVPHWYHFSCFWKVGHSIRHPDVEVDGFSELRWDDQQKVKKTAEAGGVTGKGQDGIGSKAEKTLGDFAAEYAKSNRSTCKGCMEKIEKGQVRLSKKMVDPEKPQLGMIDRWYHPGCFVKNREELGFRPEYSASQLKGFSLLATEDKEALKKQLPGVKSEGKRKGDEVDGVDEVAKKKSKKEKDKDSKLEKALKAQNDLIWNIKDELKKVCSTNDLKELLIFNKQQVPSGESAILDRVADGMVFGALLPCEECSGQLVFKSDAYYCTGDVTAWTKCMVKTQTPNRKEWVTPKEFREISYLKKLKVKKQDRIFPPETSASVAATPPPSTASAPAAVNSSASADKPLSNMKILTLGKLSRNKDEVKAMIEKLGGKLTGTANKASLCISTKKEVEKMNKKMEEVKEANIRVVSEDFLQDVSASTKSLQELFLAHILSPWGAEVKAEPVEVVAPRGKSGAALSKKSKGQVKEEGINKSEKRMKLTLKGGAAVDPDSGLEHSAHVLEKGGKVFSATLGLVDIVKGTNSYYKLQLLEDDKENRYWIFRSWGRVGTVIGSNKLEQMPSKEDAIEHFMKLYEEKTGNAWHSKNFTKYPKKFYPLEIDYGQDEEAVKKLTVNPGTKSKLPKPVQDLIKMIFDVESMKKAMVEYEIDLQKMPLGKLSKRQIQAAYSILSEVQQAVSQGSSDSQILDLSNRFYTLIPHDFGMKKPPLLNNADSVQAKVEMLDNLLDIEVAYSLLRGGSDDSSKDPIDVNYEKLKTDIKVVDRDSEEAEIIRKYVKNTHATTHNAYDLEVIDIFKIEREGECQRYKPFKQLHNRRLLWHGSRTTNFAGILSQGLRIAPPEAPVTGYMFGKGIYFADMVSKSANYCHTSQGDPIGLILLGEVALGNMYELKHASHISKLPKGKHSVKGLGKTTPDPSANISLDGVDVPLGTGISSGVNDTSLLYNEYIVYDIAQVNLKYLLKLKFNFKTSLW

| Compound | inhibition of growth at 100 µM (MDA-MB-468 [2]) [%] | IC50 [3] [nM] | inhibition of growth at 100 µM (SW-620 [4]) [%] | other results |
| --- | --- | --- | --- | --- |
| O=C1NCCn2c(C3CCN(C(=O)c4cccc(Cl)c4)CC3)nc3cncc1c32 | – | – | – | inhibition [1]: < 10% |
| O=C1NCCn2c(C3CCN(C(=O)c4ccc(Cl)cc4)CC3)nc3cncc1c32 | – | – | – | inhibition [1]: < 10% |
| O=C1NCCn2c(C3CCN(C(=O)c4ccccc4Cl)CC3)nc3cncc1c32 | – | – | – | inhibition [1]: < 10% |
| CCCN1CCC(c2nc3cncc4c3n2CCNC4=O)CC1 | 30 | 19 | 41 | – |
| O=C1NCCn2c(C3CCNCC3)nc3cncc1c32 | 32 | 54 | 25 | – |
| CC(C)N1CCC(c2nc3cncc4c3n2CCNC4=O)CC1 | – | 92 | – | – |
| O=C1NCCn2c(-c3ccc(CN4CCCCC4)cc3)nc3cncc1c32 | – | 29 | – | – |
| O=C1NCCn2c(C3CCN(C(=O)C4CC4)CC3)nc3cncc1c32 | – | – | – | inhibition [1]: < 10% |
| CCNCc1ccc(-c2nc3cncc4c3n2CCNC4=O)cc1 | 82 | 11 | 94 | IC50 [5]: 9.9 nM; EC50 (SW-620 [6]; Homo sapiens, SW-620, 72 h): 23600 nM; EC50 (MDA-MB-468 [7]; Homo sapiens, MDA-MB-468, 72 h): 4600 nM |
| CN1CCN(c2ccc(-c3nc4cncc5c4n3CCNC5=O)cc2)CC1 | – | 139 | – | – |
| O=C1NCCn2c(-c3ccccc3)nc3cncc1c32 | – | 110 | – | – |
| CC(=O)N1CCC(c2nc3cncc4c3n2CCNC4=O)CC1 | – | – | – | inhibition [1]: < 10% |
| O=C1NCCn2c(C3CCN(Cc4ccccc4)CC3)nc3cncc1c32 | – | 103 | – | – |
| CCCCN1CCC(c2nc3cncc4c3n2CCNC4=O)CC1 | 47 | 21 | 67 | EC50 (SW-620 [6]; Homo sapiens, SW-620, 72 h): 95000 nM |
| O=C1NCCn2c(-c3ccc(N4CCNCC4)cc3)nc3cncc1c32 | 57 | 20 | 15 | IC50 [5]: 5.5 nM; EC50 (MDA-MB-468 [7]; Homo sapiens, MDA-MB-468, 72 h): 94000 nM |
| O=C1NCCn2c(C3CCN(C(=O)c4ccccc4)CC3)nc3cncc1c32 | – | – | – | inhibition [1]: < 10% |
| CC(C)(C)NCc1ccc(-c2nc3cncc4c3n2CCNC4=O)cc1 | – | 75 | – | – |
| CN(C)Cc1ccc(-c2nc3cncc4c3n2CCNC4=O)cc1 | – | 28 | – | – |
| O=C1NCCn2c(-c3ccc(CN4CCCC4)cc3)nc3cncc1c32 | – | 20 | – | – |
| CNCc1ccc(-c2nc3cncc4c3n2CCNC4=O)cc1 | 71 | 13 | 80 | IC50 [5]: 7.2 nM; EC50 (SW-620 [6]; Homo sapiens, SW-620, 72 h): 89000 nM; EC50 (MDA-MB-468 [7]; Homo sapiens, MDA-MB-468, 72 h): 81400 nM |
| CC(C)NCc1ccc(-c2nc3cncc4c3n2CCNC4=O)cc1 | – | 58 | – | – |
| C[C@]1(c2nc3c(C(N)=O)cccc3[nH]2)CCCN1 [VELIPARIB] | – | – | – | growth inhibition (GI) (MDA-MB-468 [2]): 69%; PF50 [8]: 1.5; growth inhibition (GI) (SW-620 [4]): 95%; EC50 (SW-620 [6]; sw-620): 27100 nM; PF50 [9]: 3.1; EC50 (MDA-MB-468 [7]; mda-mb-468): 43000 nM; PF50 [10]: 1.2 |
| CC(C)CN1CCC(c2nc3cncc4c3n2CCNC4=O)CC1 | 53 | 28 | 77 | IC50 [5]: 7.7 nM; EC50 (SW-620 [6]; Homo sapiens, SW-620, 72 h): 52600 nM; EC50 (MDA-MB-468 [7]; Homo sapiens, MDA-MB-468, 72 h): 18900 nM |
